Results from ChEMBL document CHEMBL2146438, “Radiolabeled cyclosaligenyl monophosphates of 5-iodo-2'-deoxyuridine, 5-iodo-3'-fluoro-2',3'-dideoxyuridine, and 3'-fluorothymidine for molecular radiotherapy of cancer: synthesis and biological evaluation” (J Med Chem, 2012).
The source made the active and inactive calls. The rule behind the calls is not given here.

Tests used:
[1] = Cellular uptake in human OVCAR3 cell cytoplasm assessed as per 10^3 cells after 1 hr by gamma counting; type: ADME, cell-based; details: ovcar-3, 1 h
Summary of the method: (§1)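 OVCAR-3 cells incubated 1 h with 55.5 (0.04) kBq/mL 125I-labelled agent (diastereomer mixtures or resolved slow isomers); fractionated either immediately or after 24 h further growth in fresh nonradioactive medium; 125I in cytoplasm and nucleus counted as cpm/10^3 cells with std dev.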

[2] = Cellular uptake in human OVCAR3 cell cytoplasm assessed as per 10^3 cells after 24 hrs by gamma counting; type: ADME, cell-based; details: ovcar-3, 24 h; summary of the method: as §1
[3] = Cellular uptake in human OVCAR3 cell nucleus assessed as per 10^3 cells after 1 hr by gamma counting; type: ADME, cell-based; details: ovcar-3, 1 h; summary of the method: as §1
[4] = Cellular uptake in human OVCAR3 cell nucleus assessed as per 10^3 cells after 24 hrs by gamma counting; type: ADME, cell-based; details: ovcar-3, 24 h; summary of the method: as §1
[5] = tested on: U-87MG ATCC; experiment: Cytotoxicity against human U87MG cells at 4.76 kBq/mL assessed as cell survival incubated for 1 hr followed by compound wash out measured after 24 hrs by clonogenic assay; type: functional, cell-based; details: tested as the 125I-labelled form
Summary of the method: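 U-87 MG cells treated 1 h with 4.76 kBq/mL 125I agent, then plated immediately or grown 24 h in fresh medium before clonogenic assay; surviving fraction relative to untreated control colonies.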

[6] = Cellular uptake in human OVCAR3 cytoplasm at 55.5 kBq/mL incubated for 1 hr followed by compound wash out measured after 24 hrs by gamma counting; type: ADME, cell-based; details: ovcar-3, 1 h; summary of the method: as §1
[7] = molecular target: Cholinesterase (Homo sapiens, UniProt P06276); experiment: Inhibition of human BChE after 30 mins by microplate reader method
[8] = Chemical stability of the compound in phosphate buffer at pH 7.3; type: physicochemical
[9] = Half life of the compound in phosphate buffer at pH 7.3; type: physicochemical
[10] = Cytotoxicity against human LS 174T cells assessed as colony formation at 114.5 kBq/mL incubated for 4 hrs measured after 21 days by clonogenic assay; type: functional, LS174T
Summary of the method: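 LS 174T cells exposed 4 h to 114.5 kBq/mL 125I agent, cultured 24 h in nonradioactive medium, then harvested and plated; colonies counted after 21 days; surviving fraction = treated colonies / untreated control colonies.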

[11] = tested on: LS174T; experiment: Cytotoxicity against human LS 174T cells assessed as incorporation of radioisotope at 185 kBq/mL after 4 hrs by gamma counting; type: functional, cell-based; details: tested as the 125I-labelled form
Summary of the method: (§2)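 LS 174T cells exposed 4 h to 185 kBq/mL 125I agent, harvested immediately and plated for clonogenic survival (relative to untreated controls); 125I retained in nuclear DNA measured as mBq/cell.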

[12] = tested on: U-87MG ATCC; experiment: Cytotoxicity against human U87MG cells assessed as cell death at 18.5 kBq/mL after 8 weeks by clonogenic assay; type: functional, cell-based; details: tested as the 125I-labelled form
Summary of the method: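 U-87 MG cells treated 24 h with increasing 125I agent concentrations, then grown in fresh medium; colony formation followed up to eight weeks versus vehicle-treated controls.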

[13] = tested on: LS174T; experiment: Cytotoxicity against human LS 174T cells assessed as colony formation at 185 kBq/mL after 4 hrs by clonogenic assay relative to control; type: functional, cell-based; details: tested as the 125I-labelled form; summary of the method: as §2
[14] = tested on: Nucleic Acid; experiment: Binding affinity to human U87MG cell DNA at 27.3 kBq/mL incubated for 24 hrs followed by compound wash out measured after 144 hrs by gamma counting; type: nucleic-acid assay; details: U-87MG ATCC, tested as the 125I-labelled form
Summary of the method: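 U-87 MG cells treated 24 h with 27.3 kBq/mL 125I-labelled agent, then grown a further 144 h in fresh medium; 125I retained in DNA counted.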

[15] = tested on: Nucleic Acid; experiment: Binding affinity to human U87MG cell DNA at 185 kBq/mL after 120 hrs by gamma counting; type: nucleic-acid assay; details: U-87MG ATCC, tested as the 125I-labelled form
Summary of the method: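 U-87 MG glioblastoma cells exposed continuously to 185 kBq/mL 125I-labelled agent for 120 h; DNA isolated and DNA-associated 125I counted.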

[16] = tested on: Nucleic Acid; experiment: Binding affinity to human U87MG cell DNA at 19.6 kBq/mL after 40 hrs by gamma counting; type: nucleic-acid assay; details: U-87MG ATCC, tested as the 125I-labelled form
Summary of the method: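 U-87 MG cells incubated 40 h with 19.6 kBq/mL 125I-labelled agent; 125I in DNA measured (genomic tips DNA isolation), expressed as mBq 125I/cell.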

Chain of Cholinesterase (P06276 whole entry): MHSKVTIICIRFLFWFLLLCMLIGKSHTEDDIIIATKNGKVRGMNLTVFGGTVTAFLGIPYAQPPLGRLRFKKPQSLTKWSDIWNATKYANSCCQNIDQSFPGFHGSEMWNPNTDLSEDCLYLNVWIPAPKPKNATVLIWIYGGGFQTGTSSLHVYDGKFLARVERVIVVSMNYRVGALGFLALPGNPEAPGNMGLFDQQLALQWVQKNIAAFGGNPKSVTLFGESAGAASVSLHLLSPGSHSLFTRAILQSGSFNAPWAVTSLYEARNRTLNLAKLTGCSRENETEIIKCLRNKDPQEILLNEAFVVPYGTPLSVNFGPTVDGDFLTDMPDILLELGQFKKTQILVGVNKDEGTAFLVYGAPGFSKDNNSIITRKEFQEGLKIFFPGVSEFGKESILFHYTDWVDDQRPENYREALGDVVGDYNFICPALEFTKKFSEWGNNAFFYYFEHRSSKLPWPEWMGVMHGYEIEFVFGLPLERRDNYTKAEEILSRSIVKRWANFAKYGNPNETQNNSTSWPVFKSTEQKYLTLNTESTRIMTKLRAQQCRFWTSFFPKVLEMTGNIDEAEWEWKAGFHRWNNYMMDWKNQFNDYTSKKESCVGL

O=c1[nH]c(=O)n([C@H]2C[C@H](OP3(=O)OCc4ccccc4O3)[C@@H](COP3(=O)OCc4ccccc4O3)O2)cc1[125I] (some centres undefined)
Drug uptake [1]: 97.6 cpm | Drug uptake [2]: 37.3 cpm | Drug uptake [3]: 6.4 cpm | Drug uptake [4]: 18.1 cpm

Cc1cccc2c1OP(=O)(OC[C@H]1O[C@@H](n3cc([125I])c(=O)[nH]c3=O)C[C@@H]1OP1(=O)OCc3cccc(C)c3O1)OC2 (some centres undefined)
Drug uptake [1]: 97.1 cpm | Drug uptake [2]: 13.4 cpm | Drug uptake [3]: 6 cpm | Drug uptake [4]: 24.5 cpm

O=c1[nH]c(=O)n([C@H]2C[C@H](OP3(=O)OCc4ccccc4O3)[C@@H](CO)O2)cc1[125I] (some centres undefined)
Drug uptake [1]: 7.2 cpm | Drug uptake [2]: 2.7 cpm | Drug uptake [3]: 2.1 cpm | Drug uptake [4]: 30.2 cpm

Cc1cccc2c1OP(=O)(O[C@H]1C[C@H](n3cc([125I])c(=O)[nH]c3=O)O[C@@H]1CO)OC2 (some centres undefined)
Drug uptake [1]: 6.2 cpm | Drug uptake [2]: 1.4 cpm | Drug uptake [3]: 2 cpm | Drug uptake [4]: 15.7 cpm

CC(C)(C)c1cc(C(C)(C)C)c2c(c1F)COP(=O)(O[C@H]1C[C@H](n3cc([125I])c(=O)[nH]c3=O)O[C@@H]1CO)O2 (some centres undefined)
Drug uptake [1]: 62.5 cpm | Drug uptake [2]: 2.7 cpm | Drug uptake [3]: 4.3 cpm | Drug uptake [4]: 66.7 cpm

CC(C)(C)c1cc(C(C)(C)C)c2c(c1F)COP(=O)(OC[C@H]1O[C@@H](n3cc(I)c(=O)[nH]c3=O)C[C@@H]1F)O2 (stereo in doubt)
Activity [5]: inactive

O=c1[nH]c(=O)n([C@H]2C[C@H](O)[C@@H](COP3(=O)OCc4ccccc4O3)O2)cc1[125I] (stereo in doubt; 6b)
Drug uptake ([1]; 1 h): 20.2 cpm | Drug uptake ([2]; 24 h): 7.3 cpm | Drug uptake ([3]; 1 h): 5.7 cpm | Drug uptake ([4]; 24 h): 39.4 cpm | Drug uptake [6]: Active

Cc1cccc2c1OP(=O)(OC[C@H]1O[C@@H](n3cc([125I])c(=O)[nH]c3=O)C[C@@H]1O)OC2 (stereo in doubt; 7b)
Drug uptake ([1]; 1 h): 11.7 cpm | Drug uptake ([2]; 24 h): 1.6 cpm | Drug uptake ([3]; 1 h): 4.5 cpm | Drug uptake ([4]; 24 h): 25.9 cpm | Drug uptake [6]: Active

CC(C)(C)c1cc(C(C)(C)C)c2c(c1F)COP(=O)(OC[C@H]1O[C@@H](n3cc([125I])c(=O)[nH]c3=O)C[C@@H]1O)O2 (stereo in doubt; 8b)
Drug uptake ([1]; 1 h): 88.3 cpm | Drug uptake ([2]; 24 h): 3.2 cpm | Drug uptake ([3]; 1 h): 7.9 cpm | Drug uptake ([4]; 24 h): 92.2 cpm | Drug uptake [6]: > 230%

O=c1[nH]c(=O)n([C@H]2C[C@H](O)[C@@H](COP3(=O)OCc4ccccc4O3)O2)cc1I (stereo in doubt; form 1)
IC50 [7]: 1.28 µM

Cc1cccc2c1OP(=O)(OC[C@H]1O[C@@H](n3cc(I)c(=O)[nH]c3=O)C[C@@H]1O)OC2 (stereo in doubt; form 1)
IC50 [7]: > 7000 µM

CC(C)(C)c1cc(C(C)(C)C)c2c(c1F)COP(=O)(OC[C@H]1O[C@@H](n3cc(I)c(=O)[nH]c3=O)C[C@@H]1O)O2 (stereo in doubt; form 1)
K [8]: 2.41 ×10⁻⁴ /min | t1/2 [9]: 47.9 h

Cc1cn([C@H]2C[C@H](O)[C@@H](COP3(=O)OCc4c(F)c(C(C)(C)C)cc(C(C)(C)C)c4O3)O2)c(=O)[nH]c1=O (stereo in doubt; form 1)
IC50 [7]: 23.6 µM

Cc1cn([C@H]2C[C@H](F)[C@@H](COP3(=O)OCc4c(F)c(C(C)(C)C)cc(C(C)(C)C)c4O3)O2)c(=O)[nH]c1=O (stereo in doubt; form 1)
IC50 [7]: 0.203 µM

CC(C)(C)c1cc(C(C)(C)C)c2c(c1F)COP(=O)(OC[C@H]1O[C@@H](n3cc(I)c(=O)[nH]c3=O)C[C@@H]1F)O2 (stereo in doubt; form 1)
K [8]: 2.92 ×10⁻⁴ /min | t1/2 [9]: 39.6 h | IC50 [7]: 0.549 µM

O=c1[nH]c(=O)n([C@H]2C[C@H](OP3(=O)OCc4ccccc4O3)[C@@H](CO)O2)cc1I (stereo in doubt; form 1)
K [8]: 2.05 ×10⁻³ /min | t1/2 [9]: 5.3 h

Cc1cccc2c1OP(=O)(O[C@H]1C[C@H](n3cc(I)c(=O)[nH]c3=O)O[C@@H]1CO)OC2 (stereo in doubt; form 1)
K [8]: 9.46 ×10⁻⁴ /min | t1/2 [9]: 12.2 h

CC(C)(C)c1cc(C(C)(C)C)c2c(c1F)COP(=O)(O[C@H]1C[C@H](n3cc(I)c(=O)[nH]c3=O)O[C@@H]1CO)O2 (stereo in doubt; form 1)
K [8]: 7.66 ×10⁻⁴ /min | t1/2 [9]: 15.1 h

O=c1[nH]c(=O)n([C@H]2C[C@H](O)[C@@H](COP3(=O)OCc4ccccc4O3)O2)cc1I (stereo in doubt; form 2)
IC50 [7]: 0.0092 µM

Cc1cccc2c1OP(=O)(OC[C@H]1O[C@@H](n3cc(I)c(=O)[nH]c3=O)C[C@@H]1O)OC2 (stereo in doubt; form 2)
IC50 [7]: 0.0612 µM

CC(C)(C)c1cc(C(C)(C)C)c2c(c1F)COP(=O)(OC[C@H]1O[C@@H](n3cc(I)c(=O)[nH]c3=O)C[C@@H]1O)O2 (stereo in doubt; form 2)
K [8]: 1.88 ×10⁻⁴ /min | t1/2 [9]: 61.5 h | IC50 [7]: 0.0501 µM

Cc1cn([C@H]2C[C@H](O)[C@@H](COP3(=O)OCc4c(F)c(C(C)(C)C)cc(C(C)(C)C)c4O3)O2)c(=O)[nH]c1=O (stereo in doubt; form 2)
IC50 [7]: 0.376 µM

Cc1cn([C@H]2C[C@H](F)[C@@H](COP3(=O)OCc4c(F)c(C(C)(C)C)cc(C(C)(C)C)c4O3)O2)c(=O)[nH]c1=O (stereo in doubt; form 2)
IC50 [7]: 0.0426 µM

CC(C)(C)c1cc(C(C)(C)C)c2c(c1F)COP(=O)(OC[C@H]1O[C@@H](n3cc(I)c(=O)[nH]c3=O)C[C@@H]1F)O2 (stereo in doubt; form 2)
K [8]: 2.22 ×10⁻⁴ /min | t1/2 [9]: 52 h | IC50 [7]: 0.0198 µM

O=c1[nH]c(=O)n([C@H]2C[C@H](O)[C@@H](COP3(=O)OCc4ccccc4O3)O2)cc1[125I] (stereo in doubt; form 2)
K [8]: 1.52 ×10⁻³ /min | t1/2 [9]: 7.6 h | Activity [10]: 38% | Drug uptake ([1]; 1 h): 14.8 cpm | Drug uptake ([2]; 24 h): 6 cpm | Drug uptake ([3]; 1 h): 4.9 cpm | Drug uptake ([4]; 24 h): 31.3 cpm

Cc1cccc2c1OP(=O)(OC[C@H]1O[C@@H](n3cc([125I])c(=O)[nH]c3=O)C[C@@H]1O)OC2 (stereo in doubt; form 2)
K [8]: 4.63 ×10⁻⁴ /min | t1/2 [9]: 25 h | Drug uptake ([1]; 1 h): 13 cpm | Drug uptake ([2]; 24 h): 1.8 cpm | Drug uptake ([3]; 1 h): 5.4 cpm | Drug uptake ([4]; 24 h): 29.3 cpm

O=c1[nH]c(=O)n([C@H]2C[C@H](OP3(=O)OCc4ccccc4O3)[C@@H](CO)O2)cc1I (stereo in doubt; form 2)
K [8]: 1.64 ×10⁻³ /min | t1/2 [9]: 7.1 h

Cc1cccc2c1OP(=O)(O[C@H]1C[C@H](n3cc(I)c(=O)[nH]c3=O)O[C@@H]1CO)OC2 (stereo in doubt; form 2)
K [8]: 8.13 ×10⁻⁴ /min | t1/2 [9]: 14.2 h

CC(C)(C)c1cc(C(C)(C)C)c2c(c1F)COP(=O)(OC[C@H]1O[C@@H](n3cc([125I])c(=O)[nH]c3=O)C[C@@H]1F)O2 (stereo in doubt; form 2)
K [8]: 2.24 ×10⁻⁴ /min | t1/2 [9]: 51.5 h

CC(C)(C)c1cc(C(C)(C)C)c2c(c1F)COP(=O)(OC[C@H]1O[C@@H](n3cc(I)c(=O)[nH]c3=O)C[C@@H]1O)O2 (stereo in doubt; form 3)
IC50 [7]: 1.14 µM

Cc1cccc2c1OP(=O)(OC[C@H]1O[C@@H](n3cc(I)c(=O)[nH]c3=O)C[C@@H]1O)OC2 (stereo in doubt; form 3)
Activity [11]: Active

O=c1[nH]c(=O)n([C@H]2C[C@H](O)[C@@H](COP3(=O)OCc4ccccc4O3)O2)cc1I (stereo in doubt; form 3)
Activity [12]: Active

Cc1cccc2c1OP(=O)(OC[C@H]1O[C@@H](n3cc(I)c(=O)[nH]c3=O)C[C@@H]1O)OC2 (stereo in doubt; form 4)
Activity [13]: Active | Activity [11]: Active

O=c1[nH]c(=O)n([C@H]2C[C@H](O)[C@@H](COP3(=O)OCc4ccccc4O3)O2)cc1I (stereo in doubt; form 4)
Activity [14]: Active | Activity [15]: Active | Activity [16]: Active | Activity [12]: Active
